The source made the active and inactive calls. The rule behind the calls is not given here.
Columns and labels:
[1] = Mutagenicity in Drosophila melanogaster somatic cells assessed as frequency of clone formation in HB crosses at 0.25 to 1 mM by SMART assay; assay type: ADME; conditions: 1000 µM
Method in brief: (§1)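 Drosophila SMART wing-spot assay, ST and HB crosses. Third-instar larvae (72 ± 4 h) placed on hydrated instant mashed potato medium containing compound at 0.25, 0.5 or 1.0 mM final. Negative control: water with 1% Tween-80 and 3% ethanol. Statistics by Frei and Würgler two-sided U test, P≤0.05.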

[2] = tested on: Chlamydia trachomatis; assay: Anti-chlamydial activity against Chlamydia trachomatis Serovar LGV-L2 infected in Hep2 cells assessed as inhibition of chlamydial inclusion at 50 ug/ml treated at 8 hrs post infection and measured at 24 hrs post-infection by immunofluorescence assay; assay type: functional, organism-based
Method in brief: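 HEp-2 cells infected with C. trachomatis serovar L2. Compounds at 50 μg/mL added 8 hpi; inclusion number and size assessed by immunofluorescence at 24 hpi against untreated cells. Cell morphology and viability checked by phase-contrast microscopy.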

[3] = tested on: Chlamydia trachomatis; assay: Anti-chlamydial activity against Chlamydia trachomatis Serovar LGV-L2 infected in Hep2 cells assessed as reduction in chlamydial infectivity by measuring decrease in inclusion forming units at 50 ug/ml treated at 8 hrs post-infection and 24 hrs later re-infecting fresh Hep2 cells monolayer with infected cells and measured at 24 hrs post re-infection by immunofluorescence staining based microscopy analysis; assay type: functional, organism-based
Method in brief: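 HEp-2 cells in DMEM with 10% FBS, infected with C. trachomatis L2 at MOI 1. Compounds added 8 hpi in triplicate; DMSO stocks at 50 mg/mL. At 24 hpi lysates collected in sucrose storage medium, frozen at −80 °C, and used to infect fresh HEp-2 monolayers in 10-fold dilutions. After 24 h, stained with goat anti-MOMP and Alexa488 secondary. Inclusions counted in 15 fields at 20x; IFU = mean count per field corrected for dilution.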

[4] = (§2) Activation of recombinant human C-terminal 6xHis-tagged ClpP expressed in Escherichia coli assessed as induction of casein degradation at 0.1 to 1 uM using FITC-labelled casein as substrate pretreated with enzyme for 30 mins followed by substrate addition and measured every 3 mins for 3 hrs in absence of AAA+ chaperone by fluorescence based tecan-plate reader assay
Method in brief: (§3)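 Recombinant C-terminal His6-tagged ClpP, expressed in a clpAPX-null E. coli strain and purified (mammalian ClpP without mitochondrial signal, codon-optimized). ClpP at 1 or 0.1 μM (E. coli), 1 μM (human, mouse) or 6 μM (chlamydial ClpP1 and ClpP2) preincubated with compound or DMSO, 30 min, 32 °C, in HEPES pH 7.6/KCl/MgCl2/DTT/glycerol buffer. 20 μM FITC-casein then added. Fluorescence (ex 490/em 525 nm) read every 3 min for 3 h. At least three runs on at least two protein preparations.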

[5] = tested on: Chlamydia trachomatis; assay: as §2, with “Chlamydia trachomatis Serovar LGV-L2” for “human”, “6xhis-tagged ClpP1” for “6xHis-tagged ClpP”, “absence” for “absence of AAA+”; method in brief: as §3
[6] = tested on: Chlamydia trachomatis; assay: as §2, with “Chlamydia trachomatis Serovar LGV-L2” for “human”, “6xhis-tagged ClpP2” for “6xHis-tagged ClpP”; method in brief: as §3
[7] = tested on: Escherichia coli; assay: Antibacterial activity against Escherichia coli ATCC 25922 assessed as bacterial growth inhibition at 32 ug/ml measured after 16 hrs by broth microdilution method; assay type: functional, organism-based
[8] = tested on: Pseudomonas aeruginosa; assay: Antibacterial activity against Pseudomonas aeruginosa ATCC 27853 assessed as bacterial growth inhibition at 32 ug/ml measured after 16 hrs by broth microdilution method; assay type: functional, organism-based
[9] = tested on: Klebsiella pneumoniae; assay: Antibacterial activity against Klebsiella pneumoniae ATCC 700603 assessed as bacterial growth inhibition at 32 ug/ml measured after 16 hrs by broth microdilution method; assay type: functional, organism-based
[10] = tested on: Acinetobacter baumannii; assay: Antibacterial activity against Acinetobacter baumannii ATCC 19606 assessed as bacterial growth inhibition at 32 ug/ml measured after 16 hrs by broth microdilution method; assay type: functional, organism-based; conditions: ATCC 19606 = CIP 70.34 = JCM 6841
[11] = tested on: Candida albicans; assay: Antifungal activity against Candida albicans ATCC 90028 assessed as fungal growth inhibition at 32 ug/ml measured after 16 hrs by broth microdilution method; assay type: functional, organism-based
[12] = tested on: Staphylococcus aureus; assay: Antibacterial activity against Staphylococcus aureus JE2 assessed as bacterial death up to 256 ug/ml measured after 16 hrs by broth microdilution method; assay type: functional, organism-based
Method in brief: (§4)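 Broth microdilution in Mueller Hinton broth, triplicate. Direct colony suspension at 1.5 x 10^8 CFU/mL diluted to ~10^5 CFU/mL. Serial dilutions made from DMSO stocks at 1 mg/mL; vancomycin positive control, blank medium negative control. Incubated 16 h at optimum temperature. MIC is the lowest concentration without visible growth at 600 nm; mean of triplicate determinations.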

[13] = tested on: Escherichia coli; assay: Antibacterial activity against Escherichia coli K12 assessed as bacterial death up to 256 ug/ml measured after 16 hrs by broth microdilution method; assay type: functional, organism-based; conditions: K-12; method in brief: as §4
[14] = tested on: HeLa 229; assay: Cytotoxicity against human HeLa 229 cells assessed as reduction in cell viability at 50 ug/ml after 24 hrs by CCK-8 assay; assay type: cell-based; conditions: hela 229, 24 h
Method in brief: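 HeLa 229 and HaCaT cells in DMEM with 10% FBS and 1% penicillin/streptomycin, 37 °C, 5% CO2, seeded at 5000 cells/well. Next day treated with 50 μg/mL in triplicate, with matching DMSO controls. After 24 h, CCK-8 added for 2 h; corrected absorbance read at 450 nm.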

[15] = Half life in human liver microsomes at 1 ug/ml measured up to 60 mins by LC-MS/MS analysis; assay type: ADME, Microsome; conditions: microsomes, 1 h
Method in brief: (§5)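 Human liver microsomes (1.0 mg/mL protein) in 100 mM phosphate pH 7.4 with 10 mM MgCl2 and 2 mM NADPH, preincubated 10 min at 37 °C. Reaction started with compound at 1 μg/mL. Sampled at 0, 5, 15, 20, 30, 45 and 60 min and quenched in methanol with internal standard. Controls: no NADPH (negative), testosterone (positive). Analysed by LC-MS/MS, triplicate.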

[16] = Drug metabolism in human liver microsomes assessed as amount of drug modified at 1 ug/ml […] in presence of NADPH by LC-MS/MS analysis; assay type: ADME, Microsome; conditions: read-out: Drug metabolism
[17] = Stability of compound in human liver microsomes at 1 ug/ml measured up to 60 mins in absence of NADPH by LC-MS/MS analysis; assay type: ADME, Microsome; conditions: 1 h; method in brief: as §5
[18] = Stability of compound in mouse pre-heated plasma at 50 uM incubated up to 120 mins by HPLC-ESI/MS analysis; assay type: ADME, cell-free; conditions: 2 h
Method in brief: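 Compounds from 2.5 mM DMSO stocks incubated at 50 μM final in mouse plasma diluted to 80% with PBS, preheated, 37 °C, shaking. Sampled at 0, 15, 30, 60, 90 and 120 min and quenched with cold acetonitrile. Centrifuged; supernatant analysed by HPLC-ESI-MS. Peak area reported relative to time zero. Enalapril positive control; triplicate.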

[19] = Mutagenicity in Drosophila melanogaster somatic cells assessed as frequency of clone formation in ST crosses at 0.25 to 1 mM by SMART assay; assay type: ADME; conditions: 1000 µM; method in brief: as §1
[20] = Stability of the compound in simulated gastric fluid at 50 uM and pH 1.2 at 37 degree C measured up to 120 mins by HPLC-ESI/MS analysis; conditions: simulated gi fluid, pH 1.2, 2 h

| Structure (SMILES) | Activity [1] | inhibition [2] | inhibition [3] | Activity [4] | Activity [5] | Activity [6] | inhibition [7] | inhibition [8] | inhibition [9] | inhibition [10] | inhibition [11] | Activity [12] | Activity [13] | Activity [14] | t1/2 [15] [min] | metabolised at 10 min, 1 ug/ml [16] [%] | Stability [17] | Stability [18] | Activity [19] | Stability [20] |
| --- | --- | --- | --- | --- | --- | --- | --- | --- | --- | --- | --- | --- | --- | --- | --- | --- | --- | --- | --- | --- |
| CC(C)(C(=O)NCCCc1ccccc1)S(=O)(=O)c1ccc(C(F)(F)F)cc1 | Non-Toxic | Active | Active | Active | Active | Active | inactive | inactive | inactive | inactive | inactive | inactive | inactive | Toxic | 6.13 | 90 | Stable | Stable | Non-Toxic | Stable |
| CC(C)(C(=O)N1CCN(Cc2ccc(Cl)cc2)CC1)S(=O)(=O)c1ccc(C(F)(F)F)cn1 | Non-Toxic | Active | Active | Not Active | inactive | inactive | inactive | inactive | inactive | inactive | inactive | inactive | inactive | Non-Toxic | < 2 | 90 | Stable | Stable | Non-Toxic | Stable |

— ChEMBL document CHEMBL4342502, “Synthesis and Antichlamydial Activity of Molecules Based on Dysregulators of Cylindrical Proteases” (J Med Chem, 2020)
